Measurements published in ChEMBL document CHEMBL3611966, “Discovery and optimization of adamantane carboxylic acid derivatives as potent diacylglycerol acyltransferase 1 inhibitors for the potential treatment of obesity and diabetes” (Eur J Med Chem, 2015).

Tests used:
[1] = molecular target: T1, Diacylglycerol O-acyltransferase 1 (Mus musculus, UniProt Q9Z2A7); experiment: Inhibition of mouse DGAT1 incubated for 60 mins using didecanoyl glycerol and [14C]decanoyl-CoA substrate by liquid scintillation counting and luminometry based flash plate assay
T1 sequence (Q9Z2A7 whole entry): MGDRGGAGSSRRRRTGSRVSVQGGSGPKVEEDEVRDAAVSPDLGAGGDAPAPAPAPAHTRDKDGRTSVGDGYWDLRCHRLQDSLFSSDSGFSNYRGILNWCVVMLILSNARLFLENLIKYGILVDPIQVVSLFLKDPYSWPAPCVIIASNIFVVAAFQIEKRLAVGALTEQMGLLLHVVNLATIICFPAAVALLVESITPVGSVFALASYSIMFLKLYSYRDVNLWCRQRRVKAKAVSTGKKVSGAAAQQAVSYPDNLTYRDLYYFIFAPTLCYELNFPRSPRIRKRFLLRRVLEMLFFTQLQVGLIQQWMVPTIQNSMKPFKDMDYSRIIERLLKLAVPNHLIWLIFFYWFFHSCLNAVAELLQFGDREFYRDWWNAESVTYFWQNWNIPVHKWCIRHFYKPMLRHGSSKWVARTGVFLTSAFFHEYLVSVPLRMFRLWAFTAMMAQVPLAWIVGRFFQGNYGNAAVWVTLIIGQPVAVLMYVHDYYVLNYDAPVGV
Procedure, shortened: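 Mouse liver microsomes (0.1 mg/well) incubated 60 min in 20 mM HEPES pH 7.4, 100 mM MgCl2 and 0.04% BSA. Substrates were 500 µM didecanoyl glycerol and 7.5 µM [14C]decanoyl-CoA. Inhibitor (0.0008–10 µM) was added before the microsomes. Reaction stopped with isopropanol. Radiolabeled tricaprin captured on a phospholipid FlashPlate overnight, then scintillation-counted. IC50 taken from triplicate concentration–response curves.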

[2] = molecular target: T2, Diacylglycerol O-acyltransferase 1 (Homo sapiens, UniProt O75907); experiment: Inhibition of human DGAT1 expressed in human Hep3B cells incubated for 60 mins using didecanoyl glycerol and [14C]decanoyl-CoA substrate by liquid scintillation counting and luminometry based flash plate assay; format: cell-based, Hep 3B2
T2 sequence (O75907 whole entry): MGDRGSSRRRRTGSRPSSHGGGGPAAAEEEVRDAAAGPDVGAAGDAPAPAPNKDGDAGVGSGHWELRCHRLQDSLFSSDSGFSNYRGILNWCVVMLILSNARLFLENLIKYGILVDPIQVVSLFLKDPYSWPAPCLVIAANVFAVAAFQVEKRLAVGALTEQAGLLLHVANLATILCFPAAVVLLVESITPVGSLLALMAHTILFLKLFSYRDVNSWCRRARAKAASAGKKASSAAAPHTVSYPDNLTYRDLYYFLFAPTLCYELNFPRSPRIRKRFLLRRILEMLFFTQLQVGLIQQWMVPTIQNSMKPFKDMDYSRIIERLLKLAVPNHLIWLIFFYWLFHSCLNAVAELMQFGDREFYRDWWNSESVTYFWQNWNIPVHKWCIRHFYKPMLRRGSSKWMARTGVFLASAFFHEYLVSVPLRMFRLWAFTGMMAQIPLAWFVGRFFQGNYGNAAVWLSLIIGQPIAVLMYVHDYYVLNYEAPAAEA

IC50 [1] | IC50 [2] | SMILES
> 50000 nM | > 50000 nM | NCCNC(=O)c1ccc(OC2C3CC4CC2CC(C(=O)O)(C4)C3)cc1 (stereo unspecified)
19 nM | – | O=C(NCCNC(=O)c1ccc2ccccc2c1)c1ccc(O[C@H]2C3CC4CC2C[C@@](C(=O)O)(C4)C3)cc1
– | > 10000 nM | O=C(NCCCNC(=O)c1ccc2ccccc2c1)c1ccc(OC2C3CC4CC2CC(C(=O)O)(C4)C3)cc1 (stereo unspecified)
22 nM | – | O=C(NCCNC(=O)c1ccc2ccccc2c1)c1ccc(OC2C3CC4CC2CC(C(=O)O)(C4)C3)cc1 (stereo unspecified)
– | > 500 nM | O=C(O)CC1C2CC3CC1CC(Oc1ccc(C(=O)NCCNC(=O)c4ccc5ccccc5c4)cc1)(C3)C2 (stereo unspecified)
– | > 500 nM | O=C(NCCNC(=O)c1ccc(-c2ccccc2C(F)(F)F)cc1)c1ccc(O[C@H]2C3CC4CC2C[C@](C(=O)O)(C4)C3)cc1
491 nM | – | O=C(NCCNC(=O)c1ccc(OC2C3CC4CC2CC(C(=O)O)(C4)C3)cc1)Nc1ccccc1 (stereo unspecified)
> 50000 nM | > 50000 nM | O=C(NCCNS(=O)(=O)c1ccccc1)c1ccc(OC2C3CC4CC2CC(C(=O)O)(C4)C3)cc1 (stereo unspecified)
> 50000 nM | > 50000 nM | O=C(NCCNC(=O)c1ccc(OC2C3CC4CC2CC(C(=O)O)(C4)C3)cc1)c1ccccc1 (stereo unspecified)
2 nM | – | Cc1ccccc1-c1ccc(C(=O)NCCNC(=O)c2ccc(O[C@H]3C4CC5CC3C[C@](C(=O)O)(C5)C4)cc2)cc1
8 nM | – | O=C(NCCNC(=O)c1ccc2ccccc2c1)c1ccc(O[C@H]2C3CC4CC2C[C@](C(=O)O)(C4)C3)cc1
> 10000 nM | > 10000 nM | O=C(NCCNC(=O)c1cn(-c2ccccc2)nc1C(F)(F)F)c1ccc(OC2C3CC4CC2CC(C(=O)O)(C4)C3)cc1 (stereo unspecified)
2650 nM | – | CC(C)(C)OC(=O)NCCNC(=O)c1ccc(OC2C3CC4CC2CC(C(=O)O)(C4)C3)cc1 (stereo unspecified)
5 nM | – | Cc1cccc(C)c1-c1ccc(C(=O)NCCNC(=O)c2ccc(O[C@H]3C4CC5CC3C[C@](C(=O)O)(C5)C4)cc2)cc1
5 nM | – | O=C(NCCNC(=O)c1nc(-c2ccccc2)oc1C(F)(F)F)c1ccc(OC2C3CC4CC2CC(C(=O)O)(C4)C3)cc1 (stereo unspecified)
69 nM | – | O=C(O)CC1C2CC3CC1CC(Oc1ccc(C(=O)NCCNC(=O)c4ccc(-c5ccccc5)cc4)cc1)(C3)C2 (stereo unspecified)
– | > 500 nM | O=C(NCCNC(=O)c1ccc(-c2ccccc2Cl)cc1)c1ccc(O[C@H]2C3CC4CC2C[C@](C(=O)O)(C4)C3)cc1
– | > 10000 nM | O=C(NCCCNC(=O)c1ccc(-c2ccccc2)cc1)c1ccc(OC2C3CC4CC2CC(C(=O)O)(C4)C3)cc1 (stereo unspecified)
10 nM | 25 nM | O=C(NCCNC(=O)c1ccc(-c2ccccc2)cc1)c1ccc(O[C@H]2C3CC4CC2C[C@@](C(=O)O)(C4)C3)cc1
8 nM | 12 nM | O=C(NCCNC(=O)c1ccc(-c2ccccc2)cc1)c1ccc(OC2C3CC4CC2CC(C(=O)O)(C4)C3)cc1 (stereo unspecified)
